Experiments:
[1] = Verinurad plasma pharmacokinetics, Phase I single and multiple dose study; format: in vivo, human; details: for GMR AUC0–24 (day 6/day 1) / GMR AUC0–∞ (day 6/day 1) / GMR Cmax (day 6/day 1): fed (day 6) vs fasted (day 1); for Tmax: median (range); for AUC(0-t): AUC0–24, Japanese subjects; for half-life: t1/2, Japanese subjects
Procedure, shortened: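 Oral modified-release tablets were given once as a single dose on day 1 (fasted overnight ≥10 h) and day 6 (after a moderate-fat breakfast), then daily fed through day 12. Serial plasma was sampled to 72 h on days 1 and 12, to 24 h on day 6, and predose on days 8–11. Samples were stored at −70°C. Cmax and AUC0–24 came from noncompartmental analysis, with comparisons as geometric mean ratios.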

[2] = Verinurad urinary pharmacokinetics; format: in vivo, human; details: for CLR0–24 / fe0–24: Japanese subjects, geometric mean (95% CI)
[3] = Japanese subjects, 2.5 mg single dose
[4] = Japanese subjects, 5 mg single dose
[5] = Japanese subjects, 10 mg single dose
[6] = Japanese subjects, 15 mg single dose
[7] = Japanese subjects, across the dose groups 2.5–15 mg, fed vs fasted
[8] = male, human, plasma, oral, 5 mg, 5 mg once daily multiple doses, fed, day 12, geometric mean (95% CI)
[9] = male, human, plasma, oral, 10 mg, 10 mg once daily multiple doses, fed, day 12, geometric mean (95% CI)
[10] = male, human, plasma, oral, 15 mg, 15 mg once daily multiple doses, fed, day 12, geometric mean (95% CI)
[11] = multiple verinurad 10 mg doses, fed
[12] = 2.5 mg single dose, fasted, day 1
[13] = 5 mg once daily multiple doses, fed, day 12
[14] = 5 mg single dose, fasted, day 1
[15] = 10 mg once daily multiple doses, fed, day 12
[16] = 10 mg single dose, fasted, day 1
[17] = 15 mg once daily multiple doses, fed, day 12
[18] = 15 mg single dose, fasted, day 1

Structure (SMILES): CC(C)(Sc1ccncc1-c1ccc(C#N)c2ccccc12)C(=O)O [verinurad]
- AUC0–24 GMR, % (95% CI), Japanese/non-Asian ([1]; 10 mg single dose, fed): 176 (137–227) %
- AUC0–24 GMR, % (95% CI), Japanese/non-Asian, bodyweight normalized to 70 kg ([1]; 10 mg single dose, fed): 139 (114–170) %
- Cmax GMR, % (95% CI), Japanese/non-Asian ([1]; 10 mg single dose, fed): 142 (107–189) %
- Cmax GMR, % (95% CI), Japanese/non-Asian, bodyweight normalized to 70 kg ([1]; 10 mg single dose, fed): 112 (88.5–143) %
- GMR AUC0–24 (day 6/day 1) [1, 3]: 146 (101–211) %
- GMR AUC0–∞ (day 6/day 1) [1, 3]: 131 (82.9–208) %
- GMR Cmax (day 6/day 1) [1, 3]: 116 (105–128) %
- Rac, accumulation ratio (day 12/day 6), AUC0–24 ([1]; Japanese subjects, 2.5 mg, fed): 1.06 (0.672–1.68)
- Tmax ([1]; Japanese subjects, 5 mg once daily multiple doses, fed, day 12): 4.00 (2.00–10.0) h
- GMR AUC0–24 (day 6/day 1) [1, 4]: 185 (121–283) %
- GMR AUC0–∞ (day 6/day 1) [1, 4]: 173 (108–278) %
- GMR Cmax (day 6/day 1) [1, 4]: 126 (89.1–179) %
- Rac, accumulation ratio (day 12/day 6), Cmax ([1]; Japanese subjects, 5 mg, fed): 1.24 (1.01–1.53)
- AUC0–24 ([1]; Japanese subjects, 10 mg single dose, fasted, day 1, geometric mean (95% CI)): 93.4 (74.2–118) ng·h/mL
- GMR AUC0–24 (day 6/day 1) [1, 5]: 209 (172–253) %
- GMR AUC0–∞ (day 6/day 1) [1, 5]: 197 (181–215) %
- GMR Cmax (day 6/day 1) [1, 5]: 99.7 (85.1–117) %
- Rac, accumulation ratio (day 12/day 6), AUC0–24 ([1]; Japanese subjects, 10 mg, fed): 0.886 (0.679–1.16)
- Rac, accumulation ratio (day 12/day 6), Cmax ([1]; Japanese subjects, 10 mg, fed): 1.14 (0.774–1.64)
- AUC0–24 ([1]; Japanese subjects, 15 mg single dose, fed, day 6, geometric mean (95% CI)): 239 (137–416) ng·h/mL
- GMR AUC0–24 (day 6/day 1) [1, 6]: 107 (89.1–128) %
- GMR AUC0–∞ (day 6/day 1) [1, 6]: 100 (83.1–120) %
- GMR Cmax (day 6/day 1) [1, 6]: 112 (90.6–139) %
- Rac, accumulation ratio (day 12/day 6), AUC0–24 ([1]; Japanese subjects, 15 mg, fed): 1.20 (0.979–1.46)
- Rac, accumulation ratio (day 12/day 6), Cmax ([1]; Japanese subjects, 15 mg, fed): 1.09 (0.823–1.44)
- effect of moderate-fat meal on plasma AUC0–∞ (increase) [1, 7]: 0%–97%
- effect of moderate-fat meal on plasma Cmax (increase) [1, 7]: 0%–26%
- AUC0–24 ([1]; Japanese, 10 mg single dose, fasted, geometric least square mean): 93.4 ng·h/mL
- Cmax ([1]; Non-Asian, 10 mg single dose, fed, geometric least square mean): 15.4 ng/mL
- AUC(0-t) [1, 8]: 80.9 ng·h/mL
- Cmax ([1]; male, human, plasma, oral, 5 mg, Cmax, Japanese subjects, 5 mg once daily multiple doses, fed, day 12, geometric mean (95% CI)): 11.5 ng/mL
- half-life [1, 8]: 7.85 h
- AUC(0-t) [1, 9]: 173 ng·h/mL
- Cmax ([1]; male, human, plasma, oral, 10 mg, Cmax, Japanese subjects, 10 mg once daily multiple doses, fed, day 12, geometric mean (95% CI)): 24.9 ng/mL
- Tmax ([1]; male, human, plasma, oral, 10 mg, Tmax, Japanese subjects, 10 mg once daily multiple doses, fed, day 12): 4.5 h
- half-life [1, 9]: 6.93 h
- AUC(0-t) [1, 10]: 286 ng·h/mL
- Cmax ([1]; male, human, plasma, oral, 15 mg, Cmax, Japanese subjects, 15 mg once daily multiple doses, fed, day 12, geometric mean (95% CI)): 41.5 ng/mL
- half-life [1, 10]: 9.79 h
- AUC higher in Japanese vs non-Asian subjects [1, 11]: 23%
- Cmax higher in Japanese vs non-Asian subjects [1, 11]: 38%
- CLR0–24 [2, 12]: 16.1 (9.41–27.6) mL/min
- fe0–24 [2, 12]: 0.896 (0.620–1.29) %
- CLR0–24 ([2]; 2.5 mg single dose, fed, day 6): 15.7 (9.54–25.8) mL/min
- fe0–24 ([2]; 2.5 mg single dose, fed, day 6): 1.27 (0.659–2.47) %
- CLR0–24 [2, 13]: 17.0 (11.8–24.5) mL/min
- fe0–24 [2, 13]: 1.65 (0.959–2.84) %
- CLR0–24 [2, 14]: 16.4 (11.3–23.7) mL/min
- fe0–24 [2, 14]: 0.640 (0.279–1.47) %
- CLR0–24 ([2]; 5 mg single dose, fed, day 6): 15.1 (11.8–19.3) mL/min
- fe0–24 ([2]; 5 mg single dose, fed, day 6): 1.09 (0.730–1.64) %
- CLR0–24 [2, 15]: 17.0 (9.43–25.4) mL/min
- fe0–24 [2, 15]: 1.77 (1.38–2.25) %
- CLR0–24 [2, 16]: 13.1 (10.1–16.9) mL/min
- fe0–24 [2, 16]: 0.733 (0.558–0.964) %
- fe0–24 ([2]; 10 mg single dose, fed, day 6): 1.63 (1.24–2.16) %
- CLR0–24 [2, 17]: 16.0 (8.22–31.3) mL/min
- fe0–24 [2, 17]: 1.83 (1.23–2.73) %
- CLR0–24 [2, 18]: 9.30 (5.46–15.9) mL/min
- fe0–24 [2, 18]: 0.788 (0.424–1.45) %
- CLR0–24 ([2]; 15 mg single dose, fed, day 6): 12.0 (6.06–23.7) mL/min
- fe0–24 ([2]; 15 mg single dose, fed, day 6): 1.14 (0.907–1.45) %
- renal clearance GMR, Japanese vs non-Asian ([2]; multiple dosing, 90% CI 79.7–126): 100%
- fraction of drug excreted in urine GMR, Japanese vs non-Asian ([2]; multiple dosing, 90% CI 98.7–153): 123%
- renal clearance GMR, Japanese vs non-Asian ([2]; single dose, fasted, 90% CI 53.7–91.4): 70.0%
- fraction of drug excreted in urine GMR, Japanese vs non-Asian ([2]; single dose, fasted, 90% CI 70.9–124): 93.7%
- renal clearance GMR, Japanese vs non-Asian ([2]; single dose, fed, 90% CI 65.0–101): 80.9%
- fraction of drug excreted in urine GMR, Japanese vs non-Asian ([2]; single dose, fed, 90% CI 107–191): 143%
